SENP7 block: SENP7 protease inhibition; recombinant SENP7, Z-RLRGG-aminoluciferin luminescence, 40 min; inhibition, % at 5 µM; actives 1.5% (n = 330,000); AID 434973;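 active = inhibition above about 50% at the single test dose, limit read from the data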
SENP8 block-1: SENP8 protease inhibition; actives 1.2% (n = 330,000); AID 2540; inhibition, % at 10 µM; Q96LD8; purified SENP8, Z-RLRGG-aminoluciferin cleavage, luminescence; in the data active = inhibition above about 50%
Target sequence (Q96LD8 whole entry, looked up): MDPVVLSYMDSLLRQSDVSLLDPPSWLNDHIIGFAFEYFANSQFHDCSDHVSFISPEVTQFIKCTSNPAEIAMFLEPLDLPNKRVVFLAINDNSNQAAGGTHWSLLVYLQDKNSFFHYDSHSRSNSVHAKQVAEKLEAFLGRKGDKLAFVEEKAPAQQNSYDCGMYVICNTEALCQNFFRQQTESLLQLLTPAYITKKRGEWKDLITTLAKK
SENP8 block-2: SENP8 (human) protease inhibition. recombinant SENP8, Nedd8 substrate fluorescence. inhibition, % at 20 µM. actives 0.64% (n = 360,000). AID 602440; in the data active = inhibition mostly above about 40%, no sharp cut-off; inactive = mostly below about 27%
SENP6 inh: blocks the human protease SENP6; Q9GZR1; inhibition, % at 10 µM; actives 1.8% (n = 330,000); Recombinant SENP6 catalytic domain, aminoluciferin luminescence;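 active = inhibition above about 50% at the single tested dose, limit read from the data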
Apaf-1 inh: inhibitors of human Apaf-1 apoptosome | reconstituted apoptosome caspase-3 activity, DEVD-Rh110 fluorescence | inhibition, % at 20 µM | actives 0.71% (n = 330,000) | AID 489030; active = inhibition of at least 40% at 20 µM
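Medium: Hepes buffer, pH 7.5 / System: biochemical Apaf-1 apoptosome reconstitution / Measured by: Rh110 fluorescence, excitation 480 nm, emission 540 nm / Times: compound with Apaf-1, dATP, procaspase-3 30 min, then 50 min reaction, room temperature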
UBC13 inh: human UBC13 polyubiquitination inhibition; P61088; UBC13 polyubiquitin chain formation, TR-FRET; inhibition, % at 20 µM; actives 0.47% (n = 330,000); in the data active = inhibition above about 45%, passing the limit was not always enough
Target sequence (P61088 whole entry, looked up): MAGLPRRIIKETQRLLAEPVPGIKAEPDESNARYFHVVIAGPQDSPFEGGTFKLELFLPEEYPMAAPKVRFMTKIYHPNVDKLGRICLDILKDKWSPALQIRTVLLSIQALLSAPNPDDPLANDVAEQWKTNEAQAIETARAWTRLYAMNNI
SENP8 conf: confirmation of human SENP8 protease inhibitors. shares compounds with SENP7 block. Recombinant SENP8, Z-RLRGG-aminoluciferin luminescence, 60 min. inhibition, % at 12.5 µM. actives 40% (n = 6,200);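 active = mean inhibition across replicates above about 50%, limit read from the data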
SENP6 conf: human SENP6 inhibition, confirmed; recombinant SENP6, Z-RLRGG-aminoluciferin luminescence; inhibition, % at 12.5 µM; shares compounds with SENP7 block; actives 58% (n = 6,200)
SENP7 confirm: confirmation of human SENP7 protease inhibitors. shares compounds with SENP7 block. recombinant SENP7, Z-RLRGG-aminoluciferin luminescence, 40 min. inhibition, % at 12.5 µM. actives 69% (n = 6,200)
Casp3 select: selectivity test for SENP inhibitors: human caspase-3 inhibition; AID 488918; actives 60% (n = 6,200); shares compounds with SENP7 block; purified caspase-3, Z-DEVD-aminoluciferin luminescence, 60 min; inhibition, % at 12.5 µM;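 active = mean inhibition above about 50%, limit read from the data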
Target sequence (P42574 28-227 limits assumed): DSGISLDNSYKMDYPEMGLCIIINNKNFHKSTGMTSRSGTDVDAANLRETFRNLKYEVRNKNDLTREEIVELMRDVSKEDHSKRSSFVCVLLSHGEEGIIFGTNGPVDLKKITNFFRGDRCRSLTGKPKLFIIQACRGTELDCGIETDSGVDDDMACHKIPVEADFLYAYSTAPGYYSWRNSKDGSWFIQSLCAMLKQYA
Luc interf: counter-screen for SENP inhibitors: luminescence interference; Pre-incubated SENP8/Z-RLRGG-aminoluciferin, luciferase luminescence interference; AID 488919; inhibition, % at 12.5 µM; actives 39% (n = 6,200); shares compounds with SENP7 block;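 active = mean inhibition above about 50% when retested at one dose, limit read from the data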
A number is an active result; 0 = inactive; - = no result given. The list is not random: actives were taken first. Their share in the collection is about 3%.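 Rule for the calls, unless noted: active = mean inhibition above about 50% in the one-dose retest (limit read from the data); inactive = the rest.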

SMILES | SENP7 block | SENP8 block-1 | SENP8 block-2 | SENP6 inh | Apaf-1 inh | UBC13 inh | SENP8 conf | SENP6 conf | SENP7 confirm | Casp3 select | Luc interf
O=[N+]([O-])c1cc([N+](=O)[O-])c2nonc2c1Nc1ccccc1O | 0 | 0 | 0 | 0 | 0 | 0 | - | - | - | - | -
O=C(O)c1cccc(NC(=O)c2ccc(COc3ccc(Cl)cc3)cc2)c1 | 0 | 53 | 0 | 70 | 0 | 0 | 0 | 0 | 59 | 0 | 0
COc1ccc(CNC(=O)Nc2nc(C(N)Cc3ccc(C(F)(F)F)cc3)cs2)cc1 (stereo not given) | - | - | 0 | - | - | - | - | - | - | - | -
Cc1ccc(-c2nc(-c3cccnc3)no2)cc1 | 82 | 66 | 0 | 81 | 0 | 0 | 72 | 81 | 98 | 86 | 67
O=C(Nc1nc2ccc(Cl)cc2s1)c1ccco1 | 89 | 81 | 0 | 86 | 0 | 0 | 0 | 80 | 59 | 86 | 0
COC[C@H]1CCCN1[C@H]1CS(=O)(=O)N[C@@H]1COCc1ccccc1 | - | - | 0 | - | - | - | - | - | - | - | -
Cc1ccc(S(=O)(=O)/N=C(/NC(=S)Nc2ccccc2)c2ccccc2)cc1 | 0 | 0 | 0 | 74 | 0 | 0 | 67 | 65 | 86 | 0 | 0
Cc1noc(C)c1C(=O)Nc1nc2ccc(S(C)(=O)=O)cc2s1 | 62 | 0 | 0 | 66 | 0 | 0 | 60 | 56 | 85 | 85 | 62
Cc1ccc(OCc2nc(-c3ccccc3)no2)c(C)c1 | 0 | 0 | 0 | 55.1 | 0 | 0 | 0 | 0 | 55.7 | 0 | 0
CCOc1ccc(NC(=S)Nc2ccc(OCC)cc2)cc1 | 0 | 0 | 0 | 0 | 0 | 0 | - | - | - | - | -
COc1cc(C(=O)N2CCN(c3ccccc3O)CC2)ccc1OCC(=O)N1CCOCC1 | 0 | 0 | 0 | 0 | 0 | 0 | - | - | - | - | -
N/C(=N\OC(=O)Cc1ccccc1)c1ccccn1 | 0 | 0 | 0 | 0 | 0 | 0 | - | - | - | - | -
Cc1ccc(/C=C/C(=O)c2ccc(C)cc2)cc1 | 0 | 0 | 0 | 52 | 0 | 0 | 0 | 0 | 0 | 0 | 0
O=C1c2ccccc2C(=O)C1(CO)c1ccc(OC(F)F)cc1 | 0 | 94 | 0 | 94 | 0 | 0 | 0 | 98 | 103 | 96 | 57
COCOCCn1cc(CN2CCS(=O)(=O)N(Cc3ccc(-c4ccc(F)nc4)cc3)C(CC(C)C)C2=O)nn1 (stereo not given) | - | - | 0 | - | - | - | - | - | - | - | -
COc1ccc(/C=C/C(=O)c2ccccc2)c(OC)c1 | 0 | 0 | 0 | 0 | 0 | 0 | - | - | - | - | -
Cc1ccc2nc(NC(=S)NC(=O)c3ccco3)sc2c1 | - | - | 0 | - | - | - | - | - | - | - | -
CCCc1[nH]nc2c1C(c1cc(OC)cc(OC)c1)C(C#N)=C(N)O2 (stereo not given) | 0 | 0 | 0 | 0 | 0 | 0 | - | - | - | - | -
CCOc1ccc(CNc2nc3ccccc3n2C)cc1 | 69 | 56 | 0 | 84 | 0 | 0 | 0 | 59 | 88 | 86 | 72
O=C(NCC1CC1)C1Cc2c(-c3ccc4c(c3)OCO4)ccnc2O1 (stereo not given) | - | - | 0 | - | - | - | - | - | - | - | -
CCCc1nc2c(C)cc(Br)cn2c1Cc1ccccc1C(F)(F)F | - | - | 0 | - | - | - | - | - | - | - | -
CCc1nc2ccc(C(=O)Nc3ccc(Cl)c(Cl)c3)cn2c1N(C)Cc1ccc(OC)cc1 | - | - | 0 | - | - | - | - | - | - | - | -
CC(C)Cc1cc(C(=O)Nc2cccc(O)c2)no1 | 91.5 | 85.6 | 0 | 92.8 | 0 | 0 | 90.6 | 90.6 | 99.0 | 91.8 | 74.6
O=C1N[C@@H](Cc2ccccc2)C(=O)N2[C@H]3Nc4ccccc4[C@@]3([C@]34C[C@H]5C(=O)N[C@@H](Cc6ccccc6)C(=O)N5[C@H]3Nc3ccccc34)C[C@@H]12 | 0 | 0 | - | 0 | 0 | 0 | - | - | - | - | -
O=[N+]([O-])c1cc(/C=N\Nc2ccccn2)ccc1Cl | 0 | 0 | 0 | 0 | 0 | 0 | - | - | - | - | -
SMILES | SENP7 block | SENP8 block-1 | SENP8 block-2 | SENP6 inh | Apaf-1 inh | UBC13 inh | SENP8 conf | SENP6 conf | SENP7 confirm | Casp3 select | Luc interf
Cn1c(O)c(N=Nc2nc(-c3ccccc3)cs2)c2ccccc21 | 59 | 0 | 0 | 0 | 0 | 0 | 0 | 0 | 0 | 0 | 0
CCCCNC(=O)C1C(c2ccc(OC)cc2)=Nc2ccccc2N1C(=O)c1cccnc1 (stereo not given) | - | - | 0 | - | - | - | - | - | - | - | -
O=[N+]([O-])c1ccc(-c2nc3ccc([N+](=O)[O-])cc3[nH]2)cc1 | 75.6 | 68.5 | 0 | 84.7 | 0 | 0 | 0 | 0 | 58.5 | 0 | 50.2
COc1ccc(-c2ccccc2)cc1NC(=O)[C@@H]1O[C@H](CO)[C@H](O)[C@H](O)[C@H]1O | - | - | 0 | - | - | - | - | - | - | - | -
CN(CC1CCCN(CCc2ccccc2F)C1)C(=O)c1cc2ccccc2o1 (stereo not given) | - | - | 0 | - | - | - | - | - | - | - | -
Cc1ccc(F)cc1C(=O)N1CCCC(C)(C(=O)NS(=O)(=O)C2CC2)C1 (stereo not given) | - | - | 0 | - | - | - | - | - | - | - | -
COc1cccc(C2c3cc4c(cc3OC(C)(N3CCCC3)C2C)OCO4)c1O (stereo not given) | - | - | 0 | - | - | - | - | - | - | - | -
Oc1[nH]c2ccccc2c1N=Nc1nc2ccccc2s1 | 89 | 55 | 0 | 72 | 0 | 0 | 0 | 0 | 51 | 0 | 0
Cc1ccc(NCc2nc3ccccc3n2C)c(C)c1 | 79 | 71 | 0 | 76 | 0 | 0 | 83 | 83 | 95 | 88 | 85
c1ccc2c(c1)Cc1cc3ccccc3nc1-2 | 95 | 92 | 0 | 98 | 0 | 0 | 0 | 95 | 100 | 92 | 0
O=C(Nc1cccnc1)c1cc(-c2cccc(Br)c2)nc2ccccc12 | 0 | 0 | 0 | 0 | 0 | 0 | - | - | - | - | -
Cn1c(=O)c2c(O)c(Cc3ccccc3)c(=O)[nH]c2n(C)c1=O | 0 | 0 | 0 | 61.5 | 0 | 0 | 0 | 0 | 65.8 | 63.9 | 0
COC(=O)c1ccc(-c2nc(-c3cccs3)no2)cc1 | 97.5 | 87.5 | 0 | 91.9 | 0 | 0 | 77.9 | 87.9 | 89.3 | 87.7 | 0
CCC(=O)Oc1ccc(-c2nc(-c3cccnc3)no2)cc1 | 99 | 97 | 0 | 97 | 0 | 0 | 99 | 100 | 103 | 99 | 98
O=C1C=C(Nc2ccc(O)cc2)C(=O)c2ccccc21 | 96 | 96 | 0 | 97 | 0 | 0 | 64 | 98 | 103 | 97 | 53
CC(C)C1Nc2ccc(S(N)(=O)=O)cc2C2C=CCC21 (stereo not given) | 0 | 0 | 0 | 0 | 0 | 0 | - | - | - | - | -
Cc1cccc(-n2ncc3c(N4CCOCC4)ncnc32)c1 | 79 | 70 | 0 | 71 | 0 | 0 | 78 | 76 | 91 | 86 | 61
COC(=O)C(C)Oc1ccc2cc(-c3ccccc3)c(=O)oc2c1 (stereo not given) | 0 | 0 | 0 | 0 | 0 | 0 | - | - | - | - | -
O=C(COc1cc2oc(=O)c3c(c2cc1Cl)CCC3)Nc1cccnc1 | 66.5 | 0 | 0 | 0 | 0 | 0 | 0 | 0 | 0 | 0 | 0
Cc1ccc(-c2noc(-c3c(C)noc3C)n2)cc1 | 0 | 0 | 0 | 0 | 0 | 0 | - | - | - | - | -
